# Source: ChEMBL document CHEMBL4715798, “Structure-Based Optimization of Multifunctional Agonists for Opioid and Neuropeptide FF Receptors with Potent Nontolerance Forming Analgesic Activities” (J Med Chem, 2016)
# pEC50: −log10 of the molar value. The source made the active and inactive calls. No cut-off for these calls is given here. Non-standard residues stand in square brackets, D forms with d. Residues, ends and D or L forms follow the SMILES beside them. NMeF = CN[C@@H](Cc1ccccc1)C(=O)O
# Columns and labels:
# [1] = molecular target: T1, Mu-type opioid receptor (Homo sapiens, UniProt P35372); test: Agonist activity at mu opioid receptor (unknown origin) expressed in HEK293-A cells assessed as reduction in forskolin-induced cAMP accumulation incubated for 30 mins by competition PKA binding assay; assay type: functional, cell-based; conditions: for pEC50: read-out: EC50
# Summary of the method: (§1)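 cAMP functional read-out in transfected cells. Log EC50 ± standard error was obtained by nonlinear regression of data from at least three independent experiments run in duplicate.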
# [2] = molecular target: T1, Mu-type opioid receptor; test: Agonist activity at mu opioid receptor (unknown origin) expressed in HEK293-A cells assessed as reduction in forskolin-induced cAMP accumulation incubated for 30 mins by competition PKA binding assay relative to Tyr-D-Ala-Gly-Phe-Gln-Pro-Gln-Arg-Phe-NH2; assay type: functional, cell-based; conditions: filed as agonist; summary of the method: as §1
# [3] = molecular target: Kappa-type opioid receptor (Homo sapiens, UniProt P41145); test: Agonist activity at kappa opioid receptor (unknown origin) expressed in HEK293-A cells assessed as reduction in forskolin-induced cAMP accumulation incubated for 30 mins by competition PKA binding assay; assay type: functional, cell-based; summary of the method: as §1
# [4] = molecular target: T2, Delta-type opioid receptor (Homo sapiens, UniProt P41143); test: Agonist activity at delta opioid receptor (unknown origin) expressed in HEK293-A cells assessed as reduction in forskolin-induced cAMP accumulation incubated for 30 mins by competition PKA binding assay; assay type: functional, cell-based; summary of the method: as §1
# [5] = molecular target: T2, Delta-type opioid receptor; test: Agonist activity at delta opioid receptor (unknown origin) expressed in HEK293-A cells assessed as reduction in forskolin-induced cAMP accumulation incubated for 30 mins by competition PKA binding assay relative to Tyr-D-Ala-Gly-Phe-Gln-Pro-Gln-Arg-Phe-NH2; assay type: functional, cell-based; conditions: filed as agonist; summary of the method: as §1
# [6] = molecular target: T3, Neuropeptide FF receptor 1 (Homo sapiens, UniProt Q9GZQ6); test: Agonist activity at NPFFR1 (unknown origin) expressed in HEK293-A cells assessed as reduction in forskolin-induced cAMP accumulation incubated for 30 mins by competition PKA binding assay; assay type: functional, cell-based; conditions: for pEC50: read-out: EC50; summary of the method: as §1
# [7] = molecular target: T3, Neuropeptide FF receptor 1; test: Agonist activity at NPFFR1 (unknown origin) expressed in HEK293-A cells assessed as reduction in forskolin-induced cAMP accumulation incubated for 30 mins by competition PKA binding assay relative to Tyr-D-Ala-Gly-Phe-Gln-Pro-Gln-Arg-Phe-NH2; assay type: functional, cell-based; conditions: filed as agonist; summary of the method: as §1
# [8] = molecular target: T4, Neuropeptide FF receptor 2 (Homo sapiens, UniProt Q9Y5X5); test: Agonist activity at NPFFR2 (unknown origin) expressed in HEK293-A cells assessed as reduction in forskolin-induced cAMP accumulation incubated for 30 mins by competition PKA binding assay; assay type: functional, cell-based; conditions: for pEC50: read-out: EC50; summary of the method: as §1
# [9] = molecular target: T4, Neuropeptide FF receptor 2; test: Agonist activity at NPFFR2 (unknown origin) expressed in HEK293-A cells assessed as reduction in forskolin-induced cAMP accumulation incubated for 30 mins by competition PKA binding assay relative to Tyr-D-Ala-Gly-Phe-Gln-Pro-Gln-Arg-Phe-NH2; assay type: functional, cell-based; summary of the method: as §1
# [10] = tested on: Mus musculus; test: Antinociceptive activity in mouse dosed repeated icv injections for 6 days by radiant heat tail-flick test; assay type: functional; conditions: time 6 day
# Summary of the method: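 Mice received the same icv dose once daily for 6 days in the radiant heat tail-flick test. Tolerance was judged by comparing the antinociceptive response on day 1 with day 6. Values are mean ± SEM.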
# [11] = tested on: Mus musculus; test: Antinociceptive activity in mouse assessed as development of tolerance dosed repeated icv injections for 6 days by radiant heat tail-flick test; assay type: functional, organism-based; conditions: time 6.0 day
# Summary of the method: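 Tail-flick test in mice. Peptide was given icv once daily for 6 days at a fixed dose. Antinociceptive responses to the same dose on day 1 and day 6 were compared to judge tolerance. Values are mean ± SEM.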
# [12] = molecular target: T3, Neuropeptide FF receptor 1; test: Agonist activity at NPFFR1 (unknown origin) expressed in HEK293-A cells assessed as reduction in forskolin-induced cAMP accumulation at 10 uM incubated for 30 mins by competition PKA binding assay relative to Tyr-D-Ala-Gly-Phe-Gln-Pro-Gln-Arg-Phe-NH2; assay type: functional, cell-based; summary of the method: as §1
# [13] = species: Mus musculus; test: Antinociceptive activity in mouse; assay type: functional
# [14] = tested on: Mus musculus; test: Antinociceptive activity in icv dosed mouse assessed as inhibition of phase I flinching behaviors by formalin-induced nociceptive behavioral test; assay type: functional
# [15] = tested on: Mus musculus; test: Antinociceptive activity in icv dosed mouse assessed as inhibition of phase II flinching behaviors by formalin-induced nociceptive behavioral test; assay type: functional
compound,measurement,setting,value
CSCC[C@H](NC(=O)[C@H](Cc1ccccc1)NC(=O)CNC(=O)[C@@H](C)NC(=O)[C@@H](N)Cc1ccc(O)cc1)C(=O)N1CCC[C@H]1C(=O)N[C@@H](CCC(N)=O)C(=O)N[C@@H](CCCNC(=N)N)C(=O)N[C@@H](Cc1ccccc1)C(N)=O (H-Y[dA]GFMPQRF-NH2),pEC50,[1],6.90
same,Emax,[2],89.2%
same,pEC50,[3],6.62
same,pEC50,[4],7.41
same,Emax,[5],81.2%
same,pEC50,[6],6.52
same,Emax,[7],69.2%
same,pEC50,[8],7.06
same,Emax,[9]; filed as agonist,58.4%
same,ED50,[10],0.2967 nmol
same,Activity,[11],Active
CSCC[C@@H](NC(=O)[C@H](Cc1ccccc1)NC(=O)CNC(=O)[C@@H](C)NC(=O)[C@@H](N)Cc1ccc(O)cc1)C(=O)N1CCC[C@H]1C(=O)N[C@@H](CCC(N)=O)C(=O)N[C@@H](CCCNC(=N)N)C(=O)N[C@@H](Cc1ccccc1)C(N)=O (H-Y[dA]GF[dM]PQRF-NH2),pEC50,[1],6.39
same,Emax,[2],89.7%
same,pEC50,[3],5.61
same,pEC50,[4],6.92
same,Emax,[5],78.4%
same,pEC50,[8],6.50
same,Emax,[9]; filed as agonist,70.2%
same,Emax,[12],26.6%
same,ED50,[10],0.3986 nmol
same,Activity,[11],Active
C[C@@H](NC(=O)[C@@H](N)Cc1ccc(O)cc1)C(=O)NCC(=O)N[C@@H](Cc1ccccc1)C(=O)N[C@H](C)C(=O)N1CCC[C@H]1C(=O)N[C@@H](CCC(N)=O)C(=O)N[C@@H](CCCNC(=N)N)C(=O)N[C@@H](Cc1ccccc1)C(N)=O (H-Y[dA]GF[dA]PQRF-NH2),pEC50,[1],6.60
same,EC50,[1]; read-out: pEC50 (converted),245 nM
same,Emax,[2],85.6%
same,pEC50,[4],6.09
same,Emax,[5],85.3%
same,pEC50,[8],5.30
same,Emax,[9]; filed as agonist,45.9%
same,Emax,[12],15.1%
same,ED50,[10],0.3361 nmol
same,Activity,[11],Active
CSCC[C@@H](NC(=O)[C@@H](N)Cc1ccc(O)cc1)C(=O)NCC(=O)N[C@@H](Cc1ccccc1)C(=O)N[C@@H](CCC(N)=O)C(=O)N1CCC[C@H]1C(=O)N[C@@H](CCC(N)=O)C(=O)N[C@@H](CCCNC(=N)N)C(=O)N[C@@H](Cc1ccccc1)C(N)=O,pEC50,[1],6.37
same,Emax,[2],89.4%
same,pEC50,[3],5.90
same,pEC50,[4],6.94
same,Emax,[5],84.7%
same,pEC50,[6],6.18
same,Emax,[7],73.5%
same,pEC50,[8],7.38
same,Emax,[9]; filed as agonist,57.9%
same,ED50,[10],0.0314 nmol
same,Activity,[11],inactive
CC(C)C[C@H](NC(=O)[C@H](Cc1ccccc1)NC(=O)CNC(=O)[C@@H](C)NC(=O)[C@@H](N)Cc1ccc(O)cc1)C(=O)N1CCC[C@H]1C(=O)N[C@@H](CCC(N)=O)C(=O)N[C@@H](CCCNC(=N)N)C(=O)N[C@@H](Cc1ccccc1)C(N)=O (H-Y[dA]GFLPQRF-NH2),pEC50,[1],6.60
same,Emax,[2],98.9%
same,pEC50,[3],6.92
same,pEC50,[4],7.31
same,Emax,[5],79.1%
same,pEC50,[6],7.26
same,EC50,[6]; read-out: pEC50 (converted),53.7 nM
same,Emax,[7],68.4%
same,pEC50,[8],6.59
same,Emax,[9]; filed as agonist,57.3%
same,ED50,[10],0.1865 nmol
same,Activity,[11],Active
C[C@@H](NC(=O)[C@@H](N)Cc1ccc(O)cc1)C(=O)NCC(=O)N[C@@H](Cc1ccccc1)C(=O)NCC(=O)N1CCC[C@H]1C(=O)N[C@@H](CCC(N)=O)C(=O)N[C@@H](CCCNC(=N)N)C(=O)N[C@@H](Cc1ccccc1)C(N)=O (H-Y[dA]GFGPQRF-NH2),pEC50,[1],7.55
same,Emax,[2],80.4%
same,pEC50,[3],5.79
same,pEC50,[4],6.05
same,Emax,[5],75.7%
same,pEC50,[6],6.06
same,Emax,[7],66.8%
same,pEC50,[8],6.73
same,Emax,[9]; filed as agonist,56.2%
same,ED50,[10],0.4172 nmol
same,Activity,[11],Active
N=C(N)NCCC[C@H](NC(=O)[C@H](CCC(N)=O)NC(=O)[C@@H]1CCCN1C(=O)[C@H](CCC(N)=O)NC(=O)[C@H](Cc1ccccc1)NC(=O)CNC(=O)[C@@H](CO)NC(=O)[C@@H](N)Cc1ccc(O)cc1)C(=O)N[C@@H](Cc1ccccc1)C(N)=O,pEC50,[1],6.25
same,Emax,[2],97.1%
same,pEC50,[3],5.83
same,pEC50,[4],6.93
same,Emax,[5],84.9%
same,pEC50,[6],5.50
same,Emax,[7],82.3%
same,pEC50,[8],6.60
same,EC50,[8]; read-out: pEC50 (converted),245 nM
same,Emax,[9]; filed as agonist,63%
same,ED50,[10],0.6062 nmol
same,Activity,[11],inactive
CC(C)C[C@@H](NC(=O)[C@H](Cc1ccccc1)NC(=O)CNC(=O)[C@@H](C)NC(=O)[C@@H](N)Cc1ccc(O)cc1)C(=O)N1CCC[C@H]1C(=O)N[C@@H](CCC(N)=O)C(=O)N[C@@H](CCCNC(=N)N)C(=O)N[C@@H](Cc1ccccc1)C(N)=O (H-Y[dA]GF[dL]PQRF-NH2),pEC50,[1],6.23
same,Emax,[2],86.3%
same,pEC50,[4],7.24
same,Emax,[5],86.4%
same,pEC50,[8],6.19
same,Emax,[9],37.2%
same,Emax,[12],30.7%
same,ED50,[10],0.4367 nmol
same,Activity,[11],Active
C[C@@H](NC(=O)[C@@H](N)Cc1ccc(O)cc1)C(=O)NCC(=O)N[C@@H](Cc1ccccc1)C(=O)N[C@@H](CCC(N)=O)C(=O)N1CCC[C@H]1C(=O)N[C@@H](CCC(N)=O)C(=O)N[C@@H](CCCNC(=N)N)C(=O)N[C@@H](Cc1ccccc1)C(N)=O (H-Y[dA]GFQPQRF-NH2),pEC50,[1],6.51
same,Emax,[2],92.4%
same,pEC50,[3],6.25
same,pEC50,[4],6.23
same,Emax,[5],82.2%
same,pEC50,[6],6.23
same,Emax,[7],59.9%
same,pEC50,[8],6.73
same,Emax,[9]; filed as agonist,58.4%
same,ED50,[10],0.533 nmol
same,Activity,[11],Active
same,ED50,[13],0.39 nmol
same,ED50,[14],120 pmol
same,ED50,[15],1140 pmol
C[C@@H](NC(=O)[C@@H](N)Cc1ccc(O)cc1)C(=O)NCC(=O)N(C)[C@@H](Cc1ccccc1)C(=O)N[C@@H](CCC(N)=O)C(=O)N1CCC[C@H]1C(=O)N[C@@H](CCC(N)=O)C(=O)N[C@@H](CCCNC(=N)N)C(=O)N[C@@H](Cc1ccccc1)C(N)=O (H-Y[dA]G[NMeF]QPQRF-NH2),pEC50,[1],7.70
same,Emax,[2],91.6%
same,pEC50,[3],7.51
same,pEC50,[4],6.80
same,Emax,[5],84.9%
same,pEC50,[6],6.54
same,Emax,[7],67.7%
same,pEC50,[8],6.57
same,Emax,[9]; filed as agonist,54.5%
same,ED50,[10],0.3862 nmol
same,Activity,[11],Active
